Screening results deposited in PubChem BioAssay by The Scripps Research Institute Molecular Screening Center.
HTRA1 inhibitor: HTRA1 (human) protease inhibition; inhibition, % at 5.96 µM; recombinant HTRA1, FP-rhodamine activity-based probe, fluorescence polarization; 340,000 tested, 0.5% active; Q92743; AID 504803; in the data active = inhibition above about 36%;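 also: 0% = enzyme with DMSO and 100% = wells lacking enzyme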
Target sequence (Q92743 whole entry, looked up): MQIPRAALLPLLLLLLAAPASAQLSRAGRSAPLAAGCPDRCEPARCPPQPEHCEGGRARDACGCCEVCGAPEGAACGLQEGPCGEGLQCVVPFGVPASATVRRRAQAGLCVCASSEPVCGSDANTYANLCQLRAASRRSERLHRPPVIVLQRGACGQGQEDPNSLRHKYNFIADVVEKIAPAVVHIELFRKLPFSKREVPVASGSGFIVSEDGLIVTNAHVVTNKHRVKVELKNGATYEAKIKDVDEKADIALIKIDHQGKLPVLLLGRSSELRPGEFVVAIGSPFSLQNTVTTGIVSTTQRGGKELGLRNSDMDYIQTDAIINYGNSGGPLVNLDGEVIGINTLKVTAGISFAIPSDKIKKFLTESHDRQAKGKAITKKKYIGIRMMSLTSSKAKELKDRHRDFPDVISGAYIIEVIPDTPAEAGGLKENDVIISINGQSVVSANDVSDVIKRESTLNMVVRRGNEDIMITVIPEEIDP
Tn6 DDE FP: DD(E)-Tn6 binding inhibition, primary FP screen. Fibrin DD(E) TRITC-Tn6 fluorescence polarization displacement. inhibition, % at 8.3 µM. 370,000 tested, 0.21% active;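 active = inhibition above a per-campaign cutoff: mean of compounds within control limits plus 3 SD, cut at about 15% in these data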;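 also: 0% = median of all compound wells on the plate and 100% = blocking peptide control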
SIAE inh: human SIAE inhibition, primary screen. Q9HAT2. SIAE FP-Rh probe binding, fluorescence polarization. inhibition, % at 9.66 µM. 370,000 tested, 0.69% active. AID 1053197;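 active = inhibition above a cutoff: mean of compounds within the control limits plus 3 SD of those, cut at about 17% in these data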;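 also: 0% = plate median of compound wells and 100% = probe without SIAE protein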
Tn7 DDE FP: inhibitors of Tn7 peptide binding to human fibrin DD(E); inhibition, % at 8.3 µM; 370,000 tested, 0.13% active; FP displacement of FITC-Tn7 peptide from fibrin DD(E); 0% = median of compound wells per plate;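 active = inhibition above the mean of compounds falling within the control limits plus 3 SD of them, cut at about 14% in these data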;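 also: 0% = plate median of compound wells and 100% = 10 µM Aha-Tn7 peptide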
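Measure: % inhibition scaled between sample-field median and high-control FP; Test system: human fibrin DD(E); Quantity: 2 µM final DD(E) protein; Doses: one dose, 8.3 µM nominal; Schedule: compound with protein 10 min, then 3 h after probe, room temperature; Detection: fluorescence polarization; Medium: Tris buffer with calcium and detergent, pH 7.8.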
ABHD4 inh: ABHD4 (mouse) inhibition, primary FP screen; inhibition, % at 8.92 µM; Q8VD66; purified mABHD4, FP-Rh probe fluorescence polarization; AID 720543; 370,000 tested, 0.54% active;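 active = inhibition exceeding the mean over every tested compound plus 3 SD, cut at about 30% in these data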;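 also: 0% = plate median of compound wells and 100% = S159A mutant with DMSO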
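Assay system: Wild-type mouse ABHD4 protein | Medium: HEPES pH 7.0 buffer, 150 mM NaCl, 0.01% Pluronic F-127 | Incubation: Enzyme–compound pre-incubation 45 min, then probe 60 min, both 25 °C | Technique: Fluorescence polarization with parallel and perpendicular emission, 525/598 nm | Evaluation: % inhibition of FP-Rh probe binding versus controls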
TCR-CD3 inh: inhibitors of human TCR-CD3 interaction | TAMRA-labeled TCR probe fluorescence, biochemical | inhibition, % at 9.4 µM | 360,000 tested, 0.37% active | AID 651800; in the data active = inhibition above about 19%;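 also: recombinant mutant TCR 2C K166C tagged with TAMRA read by polarization; 0% = receptor in buffer alone and 100% = receptor with positive control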
HTRA1 inh conf: confirmation of human HTRA1 inhibitors. recombinant HTRA1, FP-rhodamine activity-based probe, fluorescence polarization. shares compounds with HTRA1 inhibitor. 1,600 tested, 66% active. inhibition, % at 5.96 µM;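 active = mean inhibition over three repeats above a set limit taken from the earlier primary screen, cut at about 37% in these data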;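 also: 0% = HTRA1 with DMSO and 100% = wells lacking HTRA1; inhibitors block probe binding so polarization drops and inhibition rises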
* hit, by the source's call; · = no result shown. In the library only some 1.8% were active in any assay of this set; here they are far more common.

SMILES	HTRA1 inhibitor	Tn6 DDE FP	SIAE inh	Tn7 DDE FP	ABHD4 inh	TCR-CD3 inh	HTRA1 inh conf
O=C(CSc1nnc(CNc2ccc(Cl)cc2)o1)Nc1nc2c(s1)CCCC2	38*	-5	5	5	26	-2	5
CCn1c(C)nc2cc(C(=O)N/N=C(\C)c3ccc(OC)cc3O)ccc21	40*	-4	-1	-2	9	-1	34
Cc1ccc(Nc2c(-c3ccccn3)nc3cccc(C)n23)cc1	62*	-2	-1	-1	-1	-8	67*
Cc1nc(N)sc1N=Nc1ccccc1C(F)(F)F	40*	-6	-2	-1	9	-2	30
COc1cc(C(=S)N2CCN(c3ccccc3Cl)CC2)cc(O)c1O	51*	8	2	-2	24	16	84*
O=C(CSc1nnc(-c2ccccn2)o1)Nc1ccccc1Cl	-6	1	5	-7	3	-4	·
COc1ccc(C(=O)OCC(=O)c2c(N)n(C)c(=O)n(C)c2=O)cc1OC	3	1	-1	-4	4	13	·
CN(C)CCCNc1cc(C(C)(C)C)nc2c(-c3ccccc3)cnn12	36*	2	2	-1	15	1	32
Cc1ccc(/C=C/C(=O)c2ccccc(=O)c2O)cc1C	37*	-5	4	1	29	7	44*
O=C(O)C1Nc2ccc(Br)cc2C2C=CCC12 (stereo not drawn)	75*	·	·	·	·	·	69*
N#CC(c1nc2ccccc2nc1N1CCCC1)S(=O)(=O)c1ccccc1 (stereo not drawn)	39*	6	6	-2	6	6	5
Cc1cc(SCC(=O)NC2CCCC2)nc2ccccc12	2	3	-8	-9	-4	1	·
Cc1nn(-c2ccccc2)c2c1C(c1cccs1)C(C#N)=C(N)O2 (stereo not drawn)	9	·	·	·	·	·	·
CCOc1ccc(N=Cc2ccc(N(C)C)cc2)c(O)c1	57*	·	·	·	·	·	57*
O=C(c1ccc(Cl)c(S(=O)(=O)N2CCc3ccccc32)c1)N1CCN(c2ccccc2O)CC1	-24	-5	2	2	3	-5	·
COc1ccc(C2CC(=O)C(c3ccccc3C)=CN2Cc2ccccc2)cc1 (stereo not drawn)	·	-6	-1	6	-2	-3	·
Cc1ccc(S(=O)(=O)N(C)C[C@@H]2Oc3ncc(C#CCC(C)C)cc3C(=O)N([C@H](C)CO)C[C@H]2C)cc1	-27	1	-6	4	-1	-2	·
N#Cc1c(Cl)cccc1N1CCC(C(N)=O)CC1	·	-2	-3	6	-7	6	·
O=C(Nc1cccc(Cl)c1)c1nc[nH]c1C(=O)N1CCN(c2ccccc2)CC1	-11	-5	-4	6	-3	-6	·
CC(=O)Oc1ccc(C(=O)O)cc1OC(C)=O	2	-5	9	1	2	5	·
COc1ccccc1CN1CCCC(N2CCN(c3ccccc3OC)CC2)C1 (stereo not drawn)	7	2	0	-7	3	-4	·
COc1ccccc1N1C(=O)N(C(C)=O)C2C1Nc1ccccc1N2C (stereo not drawn)	49*	0	11	4	26	2	8
CCCn1c(Nc2nc3ccccc3n2C)nc2ccccc21	39*	2	5	1	28	-6	47*
CCCCCCCCCCCCCCCC[n+]1ccc(/C=N/O)cc1	61*	-9	68*	-2	51*	3	81*
CC(C)N1CCCCC(NC(=O)c2cccc(C(F)(F)F)c2)C1=O (stereo not drawn)	·	1	1	0	2	·	·
SMILES	HTRA1 inhibitor	Tn6 DDE FP	SIAE inh	Tn7 DDE FP	ABHD4 inh	TCR-CD3 inh	HTRA1 inh conf
COc1ccc(C(=O)NNC(=S)NC(=O)c2ccco2)cc1	10	-2	0	-3	9	12	·
Cc1cc(C(C)(C)C)c(O)c(C(C)(C)C)c1	4	4	3	6	-8	-8	·
COc1ccc(/C=N/NC(=O)c2ccncc2)cc1[N+](=O)[O-]	2	2	-6	6	3	-2	·
O=C(SCc1c(O)c2ccccc2oc1=O)c1ccccc1	-7	-5	-2	5	-3	-5	·
C/C(CC(=O)Nc1ccc2ccccc2c1)=N\NC(=O)c1cnccn1	-7	1	-2	2	-16	2	·
O=C1C=C(N2CCN(c3ccccn3)CC2)C(=O)c2c(O)ccc(O)c21	38*	6	6	1	13	1	49*
NC(=S)NN=Cc1nccc2c(C(F)(F)C(F)(F)C(F)(F)F)cccc12	68*	10	3	4	18	-1	64*
O=C(O)c1cccc2cc(-c3ccccc3)oc(=O)c12	2	-8	13	-5	3	-4	·
CC(C)c1ccc(S(=O)(=O)N2CCN(CC(=O)c3ccc(O)c(O)c3)CC2)cc1	38*	4	7	-5	21	12	35
NC[C@@H]1O[C@H](C23CC4CC(CC(C4)C2)C3)Cc2c1ccc(O)c2O	60*	-3	-3	-6	21	-1	73*
COc1cccc(CNc2ccc(N3CCCCC3)cc2)c1OC	59*	4	10	5	25	-5	7
CC1CCN(c2nc3c(c(=O)[nH]c(=O)n3C)n2Cc2ccccc2)CC1	1	-2	5	8	3	-6	·
CCCCC(=O)NC(c1cccs1)c1cc(Cl)c2cccnc2c1O (stereo not drawn)	55*	-6	14	4	9	-4	55*
Cc1cc(C(=O)NN)c2cc(Br)ccc2n1	-2	-7	3	1	-3	5	·
Cc1c2c(=O)n(-c3nc4ccccc4s3)nc-2cc(O)n1Cc1ccccc1	47*	·	·	·	·	·	57*
Cc1ccc(NC2=Nc3ccccc3N3C2=Nc2c(c(C)nn2-c2ccccc2)C3c2ccc(O)c(O)c2)cc1 (stereo not drawn)	37*	-2	-36	7	-23	0	55*
CN(C)c1ccc(CCc2ccc(N)cc2)cc1	4	-7	14	3	4	1	·
O=C(NC(=Nc1nc2ccccc2o1)NC(=O)c1ccccc1)c1ccccc1	-5	-1	5	-1	1	-2	·
CCOC(=O)C1(C)CCCN(C(=O)c2ccccc2C(F)(F)F)C1 (stereo not drawn)	·	5	6	3	-1	-8	·
O=C(CCCOc1ccc(Cl)cc1Cl)Nc1cc(S(=O)(=O)N2CCOCC2)ccc1N1CCOCC1	-26	4	-4	-2	6	5	·
Clc1ccc2nc(-c3ccccn3)c(Nc3ccc4c(c3)OCO4)n2c1	58*	-3	7	-7	6	7	60*
O=[N+]([O-])c1ccc(/C=N/Nc2ccc3ccccc3c2)o1	37*	-7	8	-6	0	-61	16
CC1CCN(C(=O)c2[nH]cnc2C(=O)NC2CCN(C(=O)OC(C)(C)C)CC2)CC1	-3	0	-1	7	6	1	·
